Measured values as given in ChEMBL document CHEMBL2034980, “N⁴-Phenyl-substituted 2-acetylpyridine thiosemicarbazones: cytotoxicity against human tumor cells, structure-activity relationship studies and investigation on the mechanism of action” (Bioorg Med Chem, 2012).
Activity calls are given as the source filed them.

Assays:
[1] = system: MCF7; assay: Cytotoxicity against human MCF7 cells after 48 hrs by MTT assay; format: functional, cell-based; conditions: for IC50: MCF7, 48 h, read-out: IC50
Procedure, shortened: (§1)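 MTT assay. Cells were grown in DMEM with 10% FBS and penicillin/streptomycin at 37 °C under 5% CO2, seeded at 1–2×10^3 cells/well and treated 12 h later with 1×10^-12 to 1×10^-5 M ([…] from DMSO stock, final DMSO <0.5%) for 48 h. MTT was added at 0.5 mg mL⁻¹, formazan dissolved in DMSO and read at 570 nm. IC50 is the concentration giving 50% cytotoxicity. Quadruplicates, ≥3 independent experiments.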

[2] = (§2) Cytotoxicity against human U87 cells expressing wild-type p53 after 48 hrs by MTT assay; format: functional, cell-based, U-87MG ATCC; conditions: U-87 MG, read-out: IC50; procedure, shortened: as §1
[3] = system: U-87MG ATCC; assay: as §2; format: functional, cell-based; procedure, shortened: as §1
[4] = system: T98G; assay: Cytotoxicity against human T98G cells expressing mutant p53 after 48 hrs by MTT assay; format: functional, cell-based; conditions: for IC50: read-out: IC50; procedure, shortened: as §1
[5] = Haemolytic activity in human RBC after 1 hr by photometry; format: ADME, cell-based; conditions: Erythrocyte
Procedure, shortened: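 Human EDTA blood was spun at 700xg for 10 min and the erythrocytes washed three times in cold PBS pH 7.4, then resuspended in it. Cells were incubated with varying compound concentrations for 1 h at 37 °C with shaking. After centrifugation, released haemoglobin was read at 540 nm to give the IC50. Mean ± SD, n = 4.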

[6] = system: MCF7; assay: Induction of apoptosis in human MCF7 cells assessed as irregularities in cellular shape at 1 uM after 48 hrs by DAPI staining; format: functional, cell-based
[7] = system: MCF7; assay: Induction of apoptosis in human MCF7 cells assessed as cell shrinkage at 1 uM after 48 hrs by DAPI staining; format: functional, cell-based
[8] = system: MCF7; assay: Induction of apoptosis in human MCF7 cells assessed as membrane blebbing at 1 uM after 48 hrs by DAPI staining; format: functional, cell-based
[9] = system: MCF7; assay: Induction of apoptosis in human MCF7 cells assessed as chromatin condensation at 1 uM after 48 hrs by DAPI staining; format: functional, cell-based
Procedure, shortened: (§3)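 Cells were treated at 1 μM for 48 h, washed in PBS and fixed in 70% methanol for 30 min at room temperature. They were stained with 0.4 μg mL⁻¹ DAPI for 1 h in the dark, and nuclear condensation and fragmentation were scored by fluorescence microscopy (385–410 nm).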

[10] = system: MCF7; assay: Induction of apoptosis in human MCF7 cells assessed as DNA fragmentation at 1 uM after 48 hrs by DAPI staining; format: functional, cell-based; procedure, shortened: as §3
[11] = system: T98G; assay: Induction of apoptosis in human T98G cells assessed as irregularities in cellular shape at 1 uM after 48 hrs by DAPI staining; format: functional, cell-based
[12] = system: T98G; assay: Induction of apoptosis in human T98G cells assessed as cell shrinkage at 1 uM after 48 hrs by DAPI staining; format: functional, cell-based
[13] = system: T98G; assay: Induction of apoptosis in human T98G cells assessed as membrane blebbing at 1 uM after 48 hrs […]; format: functional, cell-based
[14] = system: T98G; assay: Induction of apoptosis in human T98G cells assessed as chromatin condensation at 1 uM after 48 hrs by DAPI staining; format: functional, cell-based; procedure, shortened: as §3
[15] = system: T98G; assay: Induction of apoptosis in human T98G cells assessed as DNA fragmentation at 1 uM after 48 hrs by DAPI staining; format: functional, cell-based; procedure, shortened: as §3
[16] = system: U-87MG ATCC; assay: Induction of apoptosis in human U87 cells assessed as irregularities in cellular shape at 1 uM after 48 hrs by DAPI staining; format: functional, cell-based
[17] = system: U-87MG ATCC; assay: Induction of apoptosis in human U87 cells assessed as cell shrinkage at 1 uM after 48 hrs by DAPI staining; format: functional, cell-based
[18] = system: U-87MG ATCC; assay: Induction of apoptosis in human U87 cells assessed as membrane blebbing at 1 uM after 48 hrs by DAPI staining; format: functional, cell-based
[19] = system: U-87MG ATCC; assay: Induction of apoptosis in human U87 cells assessed as chromatin condensation at 1 uM after 48 hrs by DAPI staining; format: functional, cell-based; procedure, shortened: as §3
[20] = system: U-87MG ATCC; assay: Induction of apoptosis in human U87 cells assessed as DNA fragmentation at 1 uM after 48 hrs by DAPI staining; format: functional, cell-based; procedure, shortened: as §3
[21] = system: MCF7; assay: Induction of apoptosis in human MCF7 cells assessed as appearance of autophagolysosomes at 1 uM after 48 hrs by acridine orange/ethidium bromide staining-based microscopy; format: functional, cell-based
Procedure, shortened: (§4)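 After 48 h at 1 μM, cells were incubated for 15 min in serum-free medium containing 1 μg mL⁻¹ acridine orange and 1 μg mL⁻¹ ethidium bromide. The medium was removed and cells imaged by inverted fluorescence microscopy (530–650 nm). Green/orange nuclear patterns and acidic cytoplasmic vacuoles were scored.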

[22] = system: T98G; assay: Induction of apoptosis in human T98G cells assessed as appearance of autophagolysosomes at 1 uM after 48 hrs by acridine orange/ethidium bromide staining-based microscopy; format: functional, cell-based; procedure, shortened: as §4
[23] = system: U-87MG ATCC; assay: Induction of apoptosis in human U87 cells assessed as appearance of autophagolysosomes at 1 uM after 48 hrs by acridine orange/ethidium bromide staining-based microscopy; format: functional, cell-based; procedure, shortened: as §4
[24] = system: MCF7; assay: Induction of apoptosis in human MCF7 cells assessed as chromatin condensation at 1 uM after 48 hrs by acridine orange/ethidium bromide staining-based microscopy; format: functional, cell-based; procedure, shortened: as §4
[25] = system: T98G; assay: Induction of apoptosis in human T98G cells assessed as chromatin condensation at 1 uM after 48 hrs by acridine orange/ethidium bromide staining-based microscopy; format: functional, cell-based; procedure, shortened: as §4
[26] = system: U-87MG ATCC; assay: Induction of apoptosis in human U87 cells assessed as chromatin condensation at 1 uM after 48 hrs by acridine orange/ethidium bromide staining-based microscopy; format: functional, cell-based; procedure, shortened: as §4
[27] = species: Bos taurus; assay: Inhibition of bovine brain tubulin polymerization at 5 to 20 uM after 10 mins by spectrophotometry
Procedure, shortened: (§5)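 Bovine brain tubulin (10 μM; 1 mg mL⁻¹) in 0.8 M monosodium glutamate with 1% DMSO was pre-incubated with compound (four twofold dilutions) at 30 °C, then cooled to 0 °C for 10 min. GTP (0.4 mM) was added and the temperature raised to 37 °C while A350 was followed.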

[28] = system: HeLa; assay: Induction of mitotic arrest in human HeLa cells assessed as reduction in cell density by immunofluorescence staining; format: functional, cell-based
Procedure, shortened: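 HeLa cells (8000/well), collagen-coated plates, dosed within 4-6 h of seeding in quadruplicate with 10 twofold dilutions or vehicle (DMSO 0.1% final); 18 h at 37 °C, 5% CO2. Formaldehyde fixation, Hoechst 33342 nuclear stain, anti-α-tubulin/anti-phosphohistone H3 immunostaining; automated high-content imaging. Cell density from nuclear counts; EC50 read from dose-response cell density curves.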

[29] = system: HeLa; assay: Induction of mitotic arrest in human HeLa cells assessed as nuclear condensation by Hoechst 33342 staining; format: functional; conditions: read-out: MEC
Procedure, shortened: (§6)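 HeLa cells (8000/well, collagen-coated plates) were dosed in quadruplicate within 4–6 h of seeding with 10 twofold dilutions or vehicle (0.1% DMSO) for 18 h at 37 °C. Cells were fixed, stained with Hoechst 33342 and immunostained for phosphohistone H3 (Ser10) and α-tubulin, then analysed by automated imaging. Positivity threshold: mean of 28 vehicle wells +1 SD. Values reported as MDEC and EC50.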

[30] = system: HeLa; assay: Induction of mitotic arrest in human HeLa cells assessed as reduction in tubulin intensity by Hoechst 33342 staining; format: functional; conditions: read-out: MEC; procedure, shortened: as §6
[31] = system: HeLa; assay: Induction of mitotic arrest in human HeLa cells assessed as mitotic index measuring phosphohistone H3-positive cells by Hoechst 33342 staining; format: functional; conditions: read-out: MEC; procedure, shortened: as §6
[32] = species: Bos taurus; assay: Total inhibition of bovine brain tubulin polymerization at concentration close to compound solubility limit after 10 mins by spectrophotometry; procedure, shortened: as §5

| SMILES | Activity [1] | IC50 [1] | IC50 [2] | Activity [3] | Activity [4] | IC50 [4] | IC50 [5] | Activity [6] | Activity [7] | Activity [8] | Activity [9] | Activity [10] | Activity [11] | Activity [12] | Activity [13] | Activity [14] | Activity [15] | Activity [16] | Activity [17] | Activity [18] | other results |
| --- | --- | --- | --- | --- | --- | --- | --- | --- | --- | --- | --- | --- | --- | --- | --- | --- | --- | --- | --- | --- | --- |
| CC(=NNC(=S)Nc1ccc(Cl)cc1)c1ccccn1 (mixture of isomers) | Dose-dependent effect | 0.0085 µM | 0.0017 µM | Dose-dependent effect | Dose-dependent effect | 0.0059 µM | > 10 µM | Active | Active | Active | Active | Active | Active | Active | Active | Active | Active | Active | Active | Active | Activity [19]: Active; Activity [20]: Active; Activity [21]: Active; Activity [22]: Active; Activity [23]: Active; Activity [24]: Active; Activity [25]: Active; Activity [26]: Active; inhibition [27]: Active; EC50 [28]: 9.2 µM; minimal effective concentration [29]: 5.8 µM; minimal effective concentration [30]: 3.6 µM; minimal effective concentration [31]: > 50 µM; inhibition [32]: inactive |
| CC(=NNC(=S)Nc1cccc([N+](=O)[O-])c1)c1ccccn1 (mixture of isomers) | Dose-dependent effect | 0.038 µM | 0.069 µM | Dose-dependent effect | Dose-dependent effect | 0.14 µM | > 10 µM | Active | Active | Active | Active | Active | Active | Active | Active | Active | Active | Active | Active | Active | Activity [19]: Active; Activity [20]: Active; Activity [21]: Active; Activity [22]: Active; Activity [23]: Active; Activity [24]: Active; Activity [25]: Active; Activity [26]: Active |
| CC(=NNC(=S)Nc1ccc([N+](=O)[O-])cc1)c1ccccn1 (mixture of isomers) | Dose-dependent effect | 0.052 µM | 0.16 µM | Dose-dependent effect | Dose-dependent effect | 0.14 µM | > 10 µM | Active | Active | Active | Active | Active | Active | Active | Active | Active | Active | Active | Active | Active | Activity [19]: Active; Activity [20]: Active; Activity [21]: Active; Activity [22]: Active; Activity [23]: Active; Activity [24]: Active; Activity [25]: Active; Activity [26]: Active |
| COc1cc2c(c(OC)c1OC)-c1ccc(OC)c(=O)cc1[C@@H](NC(C)=O)CC2 [COLCHICINE] | – | – | – | – | – | – | – | – | – | – | – | – | – | – | – | – | – | – | – | – | EC50 [28]: 0.03 µM; minimal effective concentration [29]: 0.01 µM; minimal effective concentration [30]: 0.01 µM; minimal effective concentration [31]: 0.02 µM |
